Assay results from ChEMBL document CHEMBL4725418, “Design, Synthesis, and Structure-Activity Relationship Studies of Dual Inhibitors of Soluble Epoxide Hydrolase and 5-Lipoxygenase” (J Med Chem, 2020).
Values after ≈ are worked out from the molar mass of the structure shown. Active and inactive are the calls of the source. The calls are words filed in the database; no cut-off is given here.

Assays:
[1] = target: T1, Bifunctional epoxide hydrolase 2 (Homo sapiens, UniProt P34913); assay: Inhibition of human sEH (1 to 555 residues) expressed in Escherichia coli BL21-(DE3) using PHOME substrate incubated for 30 to 45 mins by fluorescence based assay
T1 sequence (P34913 whole entry): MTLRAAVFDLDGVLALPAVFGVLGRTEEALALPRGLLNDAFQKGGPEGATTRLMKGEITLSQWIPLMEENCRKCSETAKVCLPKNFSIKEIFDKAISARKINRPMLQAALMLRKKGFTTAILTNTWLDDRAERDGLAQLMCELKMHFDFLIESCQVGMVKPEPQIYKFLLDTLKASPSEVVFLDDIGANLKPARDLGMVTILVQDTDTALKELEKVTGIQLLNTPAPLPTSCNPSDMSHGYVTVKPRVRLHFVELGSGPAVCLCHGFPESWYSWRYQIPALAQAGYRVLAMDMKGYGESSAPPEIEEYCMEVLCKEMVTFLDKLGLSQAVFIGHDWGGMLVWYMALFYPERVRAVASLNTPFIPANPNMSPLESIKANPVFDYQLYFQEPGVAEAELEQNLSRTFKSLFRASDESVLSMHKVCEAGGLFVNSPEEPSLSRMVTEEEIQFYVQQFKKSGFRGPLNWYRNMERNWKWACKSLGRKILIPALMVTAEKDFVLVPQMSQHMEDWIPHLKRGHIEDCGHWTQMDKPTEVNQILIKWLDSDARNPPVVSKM

[2] = Metabolic stability in rat liver microsomes assessed as compound remaining after 60 mins; assay type: ADME, Microsome; settings: read-out: Stabilty
In short: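 Compound incubated with rat liver microsomes for 60 min; percent parent compound remaining determined; n ≥ 3.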

[3] = target: T2, Polyunsaturated fatty acid 5-lipoxygenase (Homo sapiens, UniProt P09917); assay: Inhibition of 5-LOX (unknown origin) expressed in Escherichia coli BL21-(DE3) pre-incubated for 15 mins before AA substrate addition and measured after 10 mins by HPLC/UV assay
T2 sequence (P09917 whole entry): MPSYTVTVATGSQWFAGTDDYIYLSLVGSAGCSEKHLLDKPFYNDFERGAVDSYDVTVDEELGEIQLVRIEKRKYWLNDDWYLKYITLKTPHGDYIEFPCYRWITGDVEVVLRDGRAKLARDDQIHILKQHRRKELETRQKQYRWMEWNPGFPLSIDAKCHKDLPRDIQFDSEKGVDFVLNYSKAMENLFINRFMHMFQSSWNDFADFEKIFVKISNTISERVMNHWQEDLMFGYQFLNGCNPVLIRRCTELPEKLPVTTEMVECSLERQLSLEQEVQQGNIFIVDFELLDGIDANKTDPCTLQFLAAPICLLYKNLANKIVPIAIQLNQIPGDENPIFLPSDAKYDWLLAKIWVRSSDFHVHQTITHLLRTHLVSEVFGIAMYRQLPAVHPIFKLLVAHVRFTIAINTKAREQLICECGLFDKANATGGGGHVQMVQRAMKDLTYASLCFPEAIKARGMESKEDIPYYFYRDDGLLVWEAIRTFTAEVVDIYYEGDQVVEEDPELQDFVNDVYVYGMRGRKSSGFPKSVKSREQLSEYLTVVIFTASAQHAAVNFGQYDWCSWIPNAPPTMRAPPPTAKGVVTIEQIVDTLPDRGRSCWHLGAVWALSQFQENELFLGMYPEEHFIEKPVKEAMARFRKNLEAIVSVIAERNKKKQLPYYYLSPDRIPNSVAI
In short: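 Recombinant 5-LOX activity measured with arachidonic acid as substrate; product formation monitored by HPLC. IC50 from at least three independent determinations (n ≥ 3), reported with 95% confidence interval.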

[4] = Solubility in pH 7.4 DPBS buffer; assay type: physicochemical
[5] = system: HepG2; assay: Cytotoxicity in human HepG2 cells assessed as effect on cell viability up to 25 uM incubated for 48 hrs by CellTiter-Glo luminescent cell viability assay; assay type: cell-based; settings: hepg2, 48 h
In short: (§1)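 Cell viability measured by CellTiter-Glo luminescence, quantifying ATP as an indicator of viable cells.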

[6] = system: Mus musculus; assay: Anti-fibrotic activity in C57BL/6 mouse model of unilateral ureter obstruction-induced kidney inflammation and fibrosis assessed as inhibition of tubulo-interstitial fibrosis by measuring reduced fibrillar collagen at 3 mg/kg, ip dosed daily for 7 days by Sirius red staining method; assay type: functional, organism-based; settings: time 7.0 day
In short: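 Mice with unilateral ureter obstruction to induce kidney inflammation and fibrosis, given compound or vehicle intraperitoneally. Ligated (UUO) and contralateral kidneys taken at day 7. Fibrosis read by AZAN and Sirius Red staining, with Sirius Red imaged under bright and polarized light. Macrophages detected by F4/80 staining, quantified as positive area. Col1a1, FN1, TNFα and Ccl2 mRNA measured in whole-kidney homogenates by real-time qRT-PCR normalized to GAPDH.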

[7] = system: HepG2; assay: Cytotoxicity in human HepG2 cells assessed as reduction in on cell viability at 7 uM incubated for 48 hrs by CellTiter-Glo luminescent cell viability assay; assay type: cell-based; settings: hepg2, 48 h; in short: as §1

Structure (SMILES)	IC50 [1] [nM]	IC50 [3] [nM]	further results
C[C@H](C#Cc1cccc(C(=O)NCCC(c2ccc(F)cc2)c2ccc(OC(F)(F)F)cc2)c1)N(O)C(N)=O (stereo partly drawn)	2.4	260	remaining at 1 h [2]: 43%; solubility [4]: 10 µM (≈ 5.44 µg/mL)
C[C@H](C#Cc1cccc(C(=O)NCCN(c2ccccc2)c2ccccc2)c1)N(O)C(N)=O	5	110	remaining at 1 h [2]: 17%; solubility [4]: 3 µM (≈ 1.33 µg/mL)
CC(C#Cc1cccc(C(=O)NCCC(c2ccccc2)c2ccc(Cl)cc2)c1)N(O)C(N)=O (stereo not drawn)	2	120	–
C[C@H](C#Cc1cccc(C(=O)NCC[C@H](c2ccc(F)cc2)c2ccc(C(F)(F)F)cc2)c1)N(O)C(N)=O	3	230	–
O=C(Cc1ccc(Oc2nc3ccccc3s2)cc1F)NCCc1ccc(F)cc1	130	–	–
CC(C#Cc1cccc(C(=O)NCCc2ccc(F)cc2)c1)N(O)C(N)=O (stereo not drawn)	1200	3100	–
C[C@H](C#Cc1cccc(C(=O)NCCC(c2ccccc2)c2ccc(S(N)(=O)=O)cc2)c1)N(O)C(N)=O (stereo partly drawn)	2.4	1000	–
CS(=O)(=O)c1ccc(C(CCNC(=O)c2ccc(C#N)nc2)c2ccc(F)cc2)cc1 (stereo not drawn)	6	–	–
C[C@H](C#Cc1cccc(C(=O)NCCC(c2ccccc2)c2ccc(NS(C)(=O)=O)cc2)c1)N(O)C(N)=O (stereo partly drawn)	3	900	–
CC(C#Cc1cccc(C(=O)NCc2cccc(F)c2)c1)N(O)C(N)=O (stereo not drawn)	9000	4000	–
C[C@H](C#Cc1ccc(Cc2ccc(F)cc2)s1)N(O)C(N)=O [ATRELEUTON]	2700	90	solubility [4]: 30 µM (≈ 9.55 µg/mL)
C[C@H](C#Cc1cccc(C(=O)NCCC(c2ccc(F)cc2)c2ccc(C(F)(F)F)cc2)c1)N(O)C(N)=O (stereo partly drawn)	1.6	220	remaining at 1 h [2]: 66%; Activity [5]: Non-Toxic; Activity [6]: inactive; Activity [7]: Toxic; solubility [4]: 3 µM (≈ 1.58 µg/mL)
CC(C#Cc1cccc(C(=O)NCCC(c2ccccc2)c2ccccc2)c1)N(O)C(N)=O (stereo not drawn)	2	300	remaining at 1 h [2]: 27%; solubility [4]: 3 µM (≈ 1.32 µg/mL)
CC(C#Cc1cccc(C(=O)NCCC(c2ccccc2)c2ccc(F)cc2)c1)N(O)C(N)=O (stereo not drawn)	2	160	–
CC(C#Cc1cccc(C(=O)NCCC(c2ccccc2)c2ccc(OC(F)(F)F)cc2)c1)N(O)C(N)=O (stereo not drawn)	7	110	–
C[C@H](C#Cc1cccc(C(=O)NCCC(c2ccccc2)c2ccc(Cl)c(Cl)c2)c1)N(O)C(N)=O (stereo partly drawn)	2.1	96	–
CNc1nc(C)nc(N2CCC(C(=O)NCc3ccccc3OC(F)(F)F)CC2)n1	1	–	–
CNc1nc(C)nc(N2CCC(C(=O)NCc3ccc(F)cc3C(F)(F)F)CC2)n1	3	–	–
C[C@H](C#Cc1cccc(C(=O)NCC[C@@H](c2ccc(F)cc2)c2ccc(C(F)(F)F)cc2)c1)N(O)C(N)=O	3	160	–
CC(C#Cc1cccc(C(=O)NCCC(c2ccccc2)c2ccc(C(F)(F)F)cc2)c1)N(O)C(N)=O (stereo not drawn)	2.7	150	–
CC(C#Cc1cccc(C(=O)NCCc2c[nH]c3ccccc23)c1)N(O)C(N)=O (stereo not drawn)	3100	1700	–
CNc1nc(C)nc(N2CCC(C(=O)NCc3ccccc3C(F)(F)F)CC2)n1	3	–	–
CC(C#Cc1cccc(C(=O)NCc2ccc(Cl)cc2Cl)c1)N(O)C(N)=O (stereo not drawn)	40	600	–
CC(C#Cc1ccc(C(=O)NCc2ccccc2C(F)(F)F)o1)N(O)C(N)=O (stereo not drawn)	600	4000	–

Now from value to compound, other results behind:

IC50 [1] [nM]	IC50 [3] [nM]	Structure (SMILES)	further results
4	1700	COc1ccc(CNC(=O)c2cccc(C#CC(C)N(O)C(N)=O)c2)c(C(F)(F)F)c1 (stereo not drawn)	–
60	600	C[C@H](C#Cc1cccc(C(=O)NCc2ccccc2C(F)(F)F)c1)N(O)C(N)=O	–
29	1300	CC(C#Cc1cccc(C(=O)NCc2ccc(F)cc2C(F)(F)F)c1)N(O)C(N)=O (stereo not drawn)	–
2600	1000	CC(C#Cc1ccc(C(=O)NCc2ccccc2C(F)(F)F)cc1)N(O)C(N)=O (stereo not drawn)	–
5	600	CC(C)CC(C#Cc1cccc(C(=O)NCc2ccccc2C(F)(F)F)c1)N(O)C(N)=O (stereo not drawn)	–
50	4000	NC(=O)N(O)CC#Cc1cccc(C(=O)NCc2ccccc2C(F)(F)F)c1	–
90	700	CC(C#Cc1cccc(C(=O)NCc2ccccc2C(F)(F)F)c1)N(O)C(N)=O (stereo not drawn)	–
12	300	CCCC(C#Cc1cccc(C(=O)NCc2ccccc2C(F)(F)F)c1)N(O)C(N)=O (stereo not drawn)	–
3100	1700	Cc1ccc(C(=O)NCc2ccccc2C(F)(F)F)cc1C#CC(C)N(O)C(N)=O (stereo not drawn)	–
11	500	CC(C)C(C#Cc1cccc(C(=O)NCc2ccccc2C(F)(F)F)c1)N(O)C(N)=O (stereo not drawn)	–
16	1000	CC(C#Cc1cccc(C(=O)NCc2ccccc2OC(F)(F)F)c1)N(O)C(N)=O (stereo not drawn)	–
22	500	CCC(C#Cc1cccc(C(=O)NCc2ccccc2C(F)(F)F)c1)N(O)C(N)=O (stereo not drawn)	–
500	10000	CC(C#Cc1cncc(C(=O)NCc2ccccc2C(F)(F)F)c1)N(O)C(N)=O (stereo not drawn)	–
60	700	C[C@@H](C#Cc1cccc(C(=O)NCc2ccccc2C(F)(F)F)c1)N(O)C(N)=O	–
